Only some compounds are listed: those with a hit (about 2% of all), similar ones and a draw of the others.
Rpn11 inh – inhibitors of human proteasome Rpn11 | O00487 | human 26S proteasome, Ub4-pepOG fluorescence polarization; 20S core pre-blocked with epoxomicin | inhibition, % at 20 µM | actives 0.59% (n = 360,000) | AID 588493;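 active = inhibition at 20 µM, scaled to each plate's controls, above about 33%, limit read from the data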
SENP1 FRET inh – SENP1 (human) catalytic domain inhibition; Q9P0U3; recombinant SENP1 catalytic domain, CyPet-SUMO1-YPet FRET cleavage; inhibition, % at 10 µM; actives 0.21% (n = 360,000); AID 624204;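 active = inhibition at least 30% at 10 µM, raw YFP signal under a set limit, fluorescence ratio 0.5 to 1.5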
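System: Recombinant human SENP1 catalytic domain, His6-tagged | Incubation: Enzyme reaction for 50 min at room temperature, dark | Medium: Tris pH 8 with BME, BSA, NP40 and catalase | Also added: 25 nM SUMO1 FRET substrate | Compound: 10 µM single point, 0.5% DMSO | Measured by: FRET fluorescence in CFP and YFP emission channels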
TPT1 inhibitor – blocks Candida albicans tRNA 2'-phosphotransferase | recombinant caTPT1, FP RNA substrate dephosphorylation | inhibition, % at 5 µM | actives 0.81% (n = 300,000);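 active = inhibition above the mean of all tested compounds plus 3 SD, set per screening campaign, cut at about 24% in these data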
HNF4A DNA FP – change in binding of human HNF4 alpha to DNA; activity change, % at 10 µM; actives 0.3% (n = 360,000); P41235; HNF4a-FITC DNA binding, fluorescence polarization, 1 h; in the data active = activity change above about 30%, passing the limit was not always enough
CSN inh – blocks human CSN-mediated cullin deneddylation; Q92905; Purified CSN, SCF-Nedd8-OG deneddylation, fluorescence polarization; inhibition, % at 12.5 µM; actives 0.38% (n = 360,000); AID 651999;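 active = pattern-corrected inhibition above about 35%, with an unprinted fluorescence ratio check between 0.5 and 1.5, limit read from the data, passing the limit was not always enough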
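Material: purified human Csn5 enzyme expressed in HEK293T cells / Medium: Tris buffer pH 7.5, NaCl, DTT, Tween-20, trehalose, ovalbumin / Compound dosing: 12.5 µM single point / Schedule: 90 min incubation of compound, enzyme and substrate at room temperature / Signal: fluorescence polarization of the substrate / Control set: no-enzyme wells high, enzyme-with-substrate wells low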
ATG4B inh – inhibitors of human ATG4B cysteine protease; actives 0.51% (n = 340,000); ATG4B cleavage of LC3-PLA2, NBD-HPC fluorescence, 1 h; inhibition, % at 8.33 µM
caTPT1 confirm – TPT1 (C. albicans) inhibition, confirmation; shares compounds with TPT1 inhibitor; recombinant caTPT1, fluorescence polarization, RNase T1 coupled; inhibition, % at 5 µM; actives 74% (n = 2,400); AID 2149;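 active = inhibition above the primary screen limit, the mean inhibition of all tested compounds plus 3 SD, cut at about 25% in these data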
RNase T1 inh – blocks Aspergillus oryzae RNase T1, a TPT1 counter-screen | shares compounds with TPT1 inhibitor | RNase T1 cleavage, fluorescence polarization, 1536-well | inhibition, % at 5 µM | actives 83% (n = 2,400);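 active = inhibition above the solvent-only control well mean plus 3 SD, limit set per screening run, cut at about 23% in these data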;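 also: inhibitors block cleavage so intact labeled substrate keeps polarization high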
Rpn11 inh conf – Rpn11 inhibition confirmation, single concentration | AID 602318 | purified human 26S proteasome, Ub4-pepOG fluorescence polarization; proteasome pretreated with epoxomicin | shares compounds with Rpn11 inh | inhibition, % at 20 µM | actives 29% (n = 1,900)
MMP-2 counter – blocks human MMP-2, flagging nonselective RPN11 hits | shares compounds with Rpn11 inh | inhibition, % at 20 µM | recombinant MMP-2, FRET peptide cleavage fluorescence | actives 4% (n = 1,900) | AID 602330;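 also: human MMP-2 activated beforehand with APMA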
Thrombin FP – counter-screen for RPN11 inhibitors: inhibition of bovine thrombin; inhibition, % at 20 µM; bovine thrombin cleavage of Ub4-pepOG, fluorescence polarization; shares compounds with Rpn11 inh; actives 13% (n = 1,900);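 active = mean inhibition at least 40% at 20 µM, or signal 3 deviations below plate average, so some actives read negative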
Target sequence (P00735 whole entry, looked up): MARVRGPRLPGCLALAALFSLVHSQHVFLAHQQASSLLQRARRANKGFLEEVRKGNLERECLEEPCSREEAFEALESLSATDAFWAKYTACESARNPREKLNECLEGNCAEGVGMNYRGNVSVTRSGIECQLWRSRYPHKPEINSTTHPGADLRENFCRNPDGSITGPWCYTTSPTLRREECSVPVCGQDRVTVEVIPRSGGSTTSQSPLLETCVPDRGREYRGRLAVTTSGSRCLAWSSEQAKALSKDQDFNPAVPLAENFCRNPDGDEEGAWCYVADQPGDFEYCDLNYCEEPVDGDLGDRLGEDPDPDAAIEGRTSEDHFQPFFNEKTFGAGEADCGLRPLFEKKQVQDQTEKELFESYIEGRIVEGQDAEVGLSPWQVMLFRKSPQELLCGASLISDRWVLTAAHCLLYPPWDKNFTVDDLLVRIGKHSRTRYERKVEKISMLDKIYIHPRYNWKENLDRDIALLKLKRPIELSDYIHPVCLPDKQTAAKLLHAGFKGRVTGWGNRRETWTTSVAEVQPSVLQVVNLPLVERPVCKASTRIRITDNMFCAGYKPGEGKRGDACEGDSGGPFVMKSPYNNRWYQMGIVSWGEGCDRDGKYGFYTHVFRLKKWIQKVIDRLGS
A number is an active result; . = inactive; / = no result shown. Rule as the data show it, unless noted: active = inhibition above about 40%; inactive = the rest.

SMILES	Rpn11 inh	SENP1 FRET inh	TPT1 inhibitor	HNF4A DNA FP	CSN inh	ATG4B inh	caTPT1 confirm	RNase T1 inh	Rpn11 inh conf	MMP-2 counter	Thrombin FP
CCCC1=NN2C(=N)/C(=C\c3ccc(SCc4ccco4)o3)C(=O)N=C2S1	124	.	43	.	76	.	47	60	40	.	.
CC(=O)Nc1ccccc1-c1cccc2nccn12	.	.	/	.	.	/	/	/	/	/	/
COc1cc(/C=C2\SC(N)=NC2=O)cc(Cl)c1O	114	.	43	.	.	.	60	71	76	.	57
Cc1nn(CC(=O)c2ccc(Cl)s2)c(C)c1[N+](=O)[O-]	44	.	43	.	.	.	40	49	.	.	.
CCOc1ccc(N=Cc2ccc(N(C)C)cc2)c(O)c1	.	.	/	.	.	/	/	/	/	/	/
O=C(NN1C(=O)/C(=C/c2ccc(O)c([N+](=O)[O-])c2)SC1=S)c1ccccc1Cl	71	32	75	.	.	.	55	66	51	.	42
CCCN1C(=O)/C(=C/c2c(NCCCOC(C)C)nc3c(C)cccn3c2=O)SC1=S	110	.	121	.	56	.	116	129	84	.	49
COc1ccc(OC)c(NC(=O)CSc2ncnc3sc(C)cc23)c1	.	.	/	.	.	.	/	/	/	/	/
CC(C)c1ccc(N=C2NN=C(c3cccs3)CS2)cc1	80	.	40	.	.	.	42	50	.	.	.
CC(SCc1nc2sc3c(c2c(=O)[nH]1)CCCC3)C(=O)Nc1ccccn1 (stereo not given)	45	.	32	.	.	.	39	50	.	.	.
O=C(COC(=O)c1ccc(O)cc1)NCC1COc2ccccc2O1 (stereo not given)	.	.	/	.	.	.	/	/	/	/	/
CCOC(=O)CSC1=NC(=O)/C(=C\c2ccc(Cl)cc2)S1	50	.	30	.	.	.	52	62	74	.	66
CCOc1ccc(CCNC(=O)COC(=O)COc2ccccc2C)cc1OCC	.	.	.	.	.	.	/	/	/	/	/
O=C(Cn1cc(C(=O)COc2ccccc2)c2ccccc21)NCc1ccco1	38	.	34	.	.	.	26	38	60	.	.
Nc1c(C(=O)O)sc2nc(-c3ccc(F)cc3)cc(-c3ccccc3)c12	53	.	29	.	.	.	.	22	.	.	.
Cc1cccc(C)c1OCC(=O)Nc1ccc(NC(=O)c2ccco2)cc1	.	.	.	.	.	.	/	/	/	/	/
Cc1cc(C)c(-c2c(O)c3c(n(C)c2=O)CC(C)(C)CC3=O)c(C)c1	.	.	.	.	.	.	/	/	/	/	/
COc1cc(/C=C(\C#N)C(=O)NCCc2ccccc2)cc(OC)c1O	79	.	76	.	.	.	104	106	54	.	52
OC(c1cccc(Cl)c1)c1ncc(-c2cccc3ccccc23)[nH]1 (stereo not given)	.	.	/	.	.	/	/	/	/	/	/
CC(=Nc1ccc(C)cc1C)c1sc2ccccc2c1O	38	.	55	.	.	.	79	94	.	.	.

Screening data deposited in PubChem BioAssay by several laboratories.
